Test results as given in ChEMBL document CHEMBL5724801, “EUbOPEN Chemogenomics Library - Multiplex” (2024).
Values joined by “and” are separate entries in the source; they are usually repeats but may differ in a detail not shown here. Equal entries are not always repeated.

Tested on: HEK-293T
Test: Multiplex assay against HEK293T
Format: toxicity, cell-based
Details: human
Summary of the method: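 On a CQ1 microscope at 37°C and 5% CO2, live cells were imaged after compound addition. They had been stained at seeding with Hoechst33342, BioTracker Green Microtubule Cytoskeleton Dye, MitoTracker Red and Annexin V Alexa Fluor 680. CellPathfinder machine-learning gating assigned cells to Hoechst high-intensity objects or normal cells, normal cells to healthy, pyknosed or fragmented nuclei, and pyknosed cells to mitotic or apoptotic. Tubulin, mitochondrial-mass and membrane-permeability phenotypes are per cents of healthy-nucleus cells.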

[1] = 12 h, 1 µM, compound concentration 1 uM
[2] = 12 h, 10 µM, compound concentration 10 uM
[3] = 24 h, 1 µM, compound concentration 1 uM
[4] = 24 h, 10 µM, compound concentration 10 uM
[5] = 48 h, 1 µM, compound concentration 1 uM
[6] = 48 h, 10 µM, compound concentration 10 uM

SMILES: COc1cccc2c1c(NS(=O)(=O)c1ccc(Cl)s1)nn2Cc1cccc(CNC(=O)C(C)(C)O)c1
- Population Apoptotic (%) [1]: 31% and 34%
- Population Fragmented Nuclei (%) [1]: 6% and 7%
- Population Healthy Nuclei (%) [1]: 82% and 77%
- Population Hoechst High Intensity Objects (%) [1]: 6% and 10%
- Population Membrane Permeable-Phenotype (%) [1]: 0%
- Population Mitochondria Different-Phenotype (%) [1]: 39% and 52%
- Population Mitotic Cells (%) [1]: 68% and 65%
- Population Normal (%) [1]: 93% and 89%
- Population Pyknosed Nuclei (%) [1]: 10% and 15%
- Population Tubulin-Different-Phenotype (%) [1]: 26% and 23%
- Total Cell Count [1]: 469 and 315
- Population Apoptotic (%) [2]: 42% and 35%
- Population Fragmented Nuclei (%) [2]: 6% and 5%
- Population Healthy Nuclei (%) [2]: 80% and 78%
- Population Hoechst High Intensity Objects (%) [2]: 7% and 11%
- Population Membrane Permeable-Phenotype (%) [2]: 0%
- Population Mitochondria Different-Phenotype (%) [2]: 51% and 69%
- Population Mitotic Cells (%) [2]: 57% and 65%
- Population Normal (%) [2]: 92% and 88%
- Population Pyknosed Nuclei (%) [2]: 12% and 16%
- Population Tubulin-Different-Phenotype (%) [2]: 38% and 33%
- Total Cell Count [2]: 356 and 280
- Population Apoptotic (%) [3]: 26% and 44%
- Population Fragmented Nuclei (%) [3]: 7% and 6%
- Population Healthy Nuclei (%) [3]: 81% and 84%
- Population Hoechst High Intensity Objects (%) [3]: 2% and 7%
- Population Membrane Permeable-Phenotype (%) [3]: 0%
- Population Mitochondria Different-Phenotype (%) [3]: 22% and 37%
- Population Mitotic Cells (%) [3]: 73% and 55%
- Population Normal (%) [3]: 97% and 92%
- Population Pyknosed Nuclei (%) [3]: 11% and 8%
- Population Tubulin-Different-Phenotype (%) [3]: 17% and 15%
- Total Cell Count [3]: 617 and 357
- Population Apoptotic (%) [4]: 40%
- Population Fragmented Nuclei (%) [4]: 10% and 9%
- Population Healthy Nuclei (%) [4]: 73% and 77%
- Population Hoechst High Intensity Objects (%) [4]: 5%
- Population Membrane Permeable-Phenotype (%) [4]: 0%
- Population Mitochondria Different-Phenotype (%) [4]: 34% and 46%
- Population Mitotic Cells (%) [4]: 60%
- Population Normal (%) [4]: 94%
- Population Pyknosed Nuclei (%) [4]: 16% and 12%
- Population Tubulin-Different-Phenotype (%) [4]: 23% and 22%
- Total Cell Count [4]: 462 and 384
- Population Apoptotic (%) [5]: 16% and 28%
- Population Fragmented Nuclei (%) [5]: 10% and 11%
- Population Healthy Nuclei (%) [5]: 83%
- Population Hoechst High Intensity Objects (%) [5]: 2%
- Population Membrane Permeable-Phenotype (%) [5]: 0% and 2%
- Population Mitochondria Different-Phenotype (%) [5]: 18% and 21%
- Population Mitotic Cells (%) [5]: 83% and 71%
- Population Normal (%) [5]: 97%
- Population Pyknosed Nuclei (%) [5]: 6% and 4%
- Population Tubulin-Different-Phenotype (%) [5]: 11% and 10%
- Total Cell Count [5]: 1062 and 591
- Population Apoptotic (%) [6]: 26% and 35%
- Population Fragmented Nuclei (%) [6]: 16% and 8%
- Population Healthy Nuclei (%) [6]: 72% and 83%
- Population Hoechst High Intensity Objects (%) [6]: 4%
- Population Membrane Permeable-Phenotype (%) [6]: 0%
- Population Mitochondria Different-Phenotype (%) [6]: 25% and 27%
- Population Mitotic Cells (%) [6]: 73% and 65%
- Population Normal (%) [6]: 95%
- Population Pyknosed Nuclei (%) [6]: 10% and 7%
- Population Tubulin-Different-Phenotype (%) [6]: 16% and 12%
- Total Cell Count [6]: 646 and 550

SMILES: CCOc1c2c(c(OCC)c3ncccc13)CN(c1ccc(CS(=O)(=O)NC(=O)Cc3ccccc3OC)cc1C)C2=O
- Population Apoptotic (%) [1]: 33% and 35%
- Population Fragmented Nuclei (%) [1]: 3% and 5%
- Population Healthy Nuclei (%) [1]: 81% and 82%
- Population Hoechst High Intensity Objects (%) [1]: 6% and 5%
- Population Membrane Permeable-Phenotype (%) [1]: 0%
- Population Mitochondria Different-Phenotype (%) [1]: 43% and 54%
- Population Mitotic Cells (%) [1]: 66% and 64%
- Population Normal (%) [1]: 93% and 94%
- Population Pyknosed Nuclei (%) [1]: 14% and 12%
- Population Tubulin-Different-Phenotype (%) [1]: 31% and 16%
- Total Cell Count [1]: 356 and 355
- Population Apoptotic (%) [2]: 45% and 53%
- Population Fragmented Nuclei (%) [2]: 9% and 7%
- Population Healthy Nuclei (%) [2]: 78% and 76%
- Population Hoechst High Intensity Objects (%) [2]: 4% and 9%
- Population Membrane Permeable-Phenotype (%) [2]: 0%
- Population Mitochondria Different-Phenotype (%) [2]: 49% and 72%
- Population Mitotic Cells (%) [2]: 54% and 46%
- Population Normal (%) [2]: 95% and 90%
- Population Pyknosed Nuclei (%) [2]: 12% and 16%
- Population Tubulin-Different-Phenotype (%) [2]: 34% and 29%
- Total Cell Count [2]: 367 and 362
- Population Apoptotic (%) [3]: 35% and 27%
- Population Fragmented Nuclei (%) [3]: 11% and 5%
- Population Healthy Nuclei (%) [3]: 73% and 85%
- Population Hoechst High Intensity Objects (%) [3]: 5% and 3%
- Population Membrane Permeable-Phenotype (%) [3]: 0%
- Population Mitochondria Different-Phenotype (%) [3]: 28% and 27%
- Population Mitotic Cells (%) [3]: 64% and 72%
- Population Normal (%) [3]: 94% and 96%
- Population Pyknosed Nuclei (%) [3]: 14% and 8%
- Population Tubulin-Different-Phenotype (%) [3]: 20% and 10%
- Total Cell Count [3]: 462 and 473
- Population Apoptotic (%) [4]: 18% and 32%
- Population Fragmented Nuclei (%) [4]: 10% and 8%
- Population Healthy Nuclei (%) [4]: 75% and 82%
- Population Hoechst High Intensity Objects (%) [4]: 4% and 8%
- Population Membrane Permeable-Phenotype (%) [4]: 0% and 1%
- Population Mitochondria Different-Phenotype (%) [4]: 36% and 49%
- Population Mitotic Cells (%) [4]: 81% and 67%
- Population Normal (%) [4]: 95% and 91%
- Population Pyknosed Nuclei (%) [4]: 14% and 9%
- Population Tubulin-Different-Phenotype (%) [4]: 28% and 17%
- Total Cell Count [4]: 446 and 481
- Population Apoptotic (%) [5]: 29% and 33%
- Population Fragmented Nuclei (%) [5]: 13% and 11%
- Population Healthy Nuclei (%) [5]: 79% and 83%
- Population Hoechst High Intensity Objects (%) [5]: 3% and 1%
- Population Membrane Permeable-Phenotype (%) [5]: 0%
- Population Mitochondria Different-Phenotype (%) [5]: 20% and 14%
- Population Mitotic Cells (%) [5]: 70% and 66%
- Population Normal (%) [5]: 96% and 98%
- Population Pyknosed Nuclei (%) [5]: 6% and 5%
- Population Tubulin-Different-Phenotype (%) [5]: 13% and 7%
- Total Cell Count [5]: 822 and 770
- Population Apoptotic (%) [6]: 41% and 33%
- Population Fragmented Nuclei (%) [6]: 13% and 12%
- Population Healthy Nuclei (%) [6]: 78% and 81%
- Population Hoechst High Intensity Objects (%) [6]: 4% and 3%
- Population Membrane Permeable-Phenotype (%) [6]: 1% and 0%
- Population Mitochondria Different-Phenotype (%) [6]: 32% and 22%
- Population Mitotic Cells (%) [6]: 58% and 66%
- Population Normal (%) [6]: 95% and 96%
- Population Pyknosed Nuclei (%) [6]: 8% and 6%
- Population Tubulin-Different-Phenotype (%) [6]: 16% and 11%
- Total Cell Count [6]: 631 and 724
